Assay results from different studies.
Target: Aurora kinase B (AURKB, Homo sapiens, UniProt Q96GD4)

C#Cc1cccc(Nc2ncnc3cc(OCCOC)c(OCCOC)cc23)c1 — activity vs control (enzyme activity, inhibitor; 0.5 µM): 74.7%
CCC(=O)N[C@@H]1CC[C@H](C(=O)N(C)c2ccc(-c3nc4ccccc4o3)cc2)C1 — remaining binding (cell-free assay, competition with immobilised ligand; 1 µM): 96%
CN1CC(Oc2cnc(C#N)cc2-c2ccn3nc(NC(=O)C4CC4)cc3c2)C1 — inhibition (enzyme activity, inhibitor; 1 µM): 1%
Cc1c[nH]c2nccc(Oc3c(F)cc(Nc4cc(Cl)nc(N)n4)cc3F)c12 — remaining binding (cell-free assay, competition with immobilised ligand; 0.1 µM): 82%
NS(=O)(=O)c1ccc(CNc2ccnc(Nc3cccc(CN4CCOCC4)c3)n2)cc1 — remaining activity (enzyme activity, inhibitor, radiometric; 1 µM): 48%
Cc1nc(N2CC[C@@H](O)C2)ncc1-c1cc(C(F)(F)F)cc2[nH]ncc12 — remaining binding (cell-free assay, competition with immobilised ligand; 1 µM): 100%
COc1cc(/C=C/C(=O)CC(=O)/C=C/c2ccc(O)c(OC)c2)ccc1O — activity vs control (enzyme activity, inhibitor; 1 µM): 79%
CC(=O)c1c(NS(C)(=O)=O)c2cc(-c3ccc(Cl)cc3)c(-c3ccc(Cl)cc3Cl)nc2n(C)c1=O — remaining binding (cell-free assay, competition with immobilised ligand; 1 µM): 100%
Cc1nn(CC(F)(F)F)cc1Nc1ncc(Br)c(NCCc2cnc[nH]2)n1 — remaining activity (enzyme activity, inhibitor, radiometric; 1 µM): 22%
CC(=O)C1=C(C)N(c2cccc(C(F)(F)F)c2)C(=O)N[C@@H]1c1ccc(C#N)nc1 — remaining binding (cell-free assay, competition with immobilised ligand; 1 µM): 100%
C=CC(=O)Nc1cc(Nc2nccc(Nc3cc(Cl)c(F)cc3C(C)(C)O)n2)c(OC)cc1N1CC[C@@H](N(C)C)C1 — inhibition (enzyme activity, inhibitor; 1 µM): 10%
Cc1cc(Nc2cc3ncccc3c(N[C@@H]3C[C@H]4CC[C@@H](C3)N4CCC#N)n2)n[nH]1 — inhibition (enzyme activity, inhibitor; 1 µM): 80%
Cc1ccc(C(=O)NCc2ccsc2)cc1C#Cc1cn(C(C)C)c2ncnc(N)c12 — activity vs control (enzyme activity, inhibitor; 1 µM): 40%
CS(=O)(=O)Nc1cccc(-c2csc(NC(=O)CSc3nc4nccnc4c(=O)n3CCc3ccccc3)n2)c1 — inhibition (enzyme activity, inhibitor; 10 µM): -11%
CN(C)S(=O)(=O)c1ccc2c(c1)/C(=C/c1cc3c([nH]1)CCCC3)C(=O)N2 — remaining signal (cell-free assay; 0.5 µM): 11%
Cc1nn(CC(F)(F)F)cc1Nc1ncc(C2CC2)c(NCCc2c[nH]cn2)n1 — remaining activity (enzyme activity, inhibitor, radiometric; 1 µM): 82%
CN(C)C1CCN(CC#Cc2nn(C3CCCC3)c3nc(NCc4ccccc4)ncc23)C1 (centres unmarked) — inhibition (enzyme activity, inhibitor, FRET; 0.1 µM): 8%
c1ccc(N2CCN(Cc3nc4ccccc4[nH]3)CC2)nc1 — remaining binding (cell-free assay, competition with immobilised ligand; 1 µM): 18%
Brc1cnc(Nc2cccc(CN3CCOCC3)c2)nc1NCCc1c[nH]cn1 — remaining activity (enzyme activity, inhibitor, radiometric; 1 µM): 1%
COc1cc2c(Nc3ccc(Br)cc3F)ncnc2cc1OCC1CCN(C)CC1 — remaining signal (cell-free assay; 0.5 µM): 95.5%
